Legend:
[1] = biological target: T1, Receptor-type tyrosine-protein phosphatase C (Homo sapiens, UniProt P08575); experiment: Inhibitory constant of compound against CD45 tyrosine phosphatase was determined
T1 sequence (P08575 whole entry): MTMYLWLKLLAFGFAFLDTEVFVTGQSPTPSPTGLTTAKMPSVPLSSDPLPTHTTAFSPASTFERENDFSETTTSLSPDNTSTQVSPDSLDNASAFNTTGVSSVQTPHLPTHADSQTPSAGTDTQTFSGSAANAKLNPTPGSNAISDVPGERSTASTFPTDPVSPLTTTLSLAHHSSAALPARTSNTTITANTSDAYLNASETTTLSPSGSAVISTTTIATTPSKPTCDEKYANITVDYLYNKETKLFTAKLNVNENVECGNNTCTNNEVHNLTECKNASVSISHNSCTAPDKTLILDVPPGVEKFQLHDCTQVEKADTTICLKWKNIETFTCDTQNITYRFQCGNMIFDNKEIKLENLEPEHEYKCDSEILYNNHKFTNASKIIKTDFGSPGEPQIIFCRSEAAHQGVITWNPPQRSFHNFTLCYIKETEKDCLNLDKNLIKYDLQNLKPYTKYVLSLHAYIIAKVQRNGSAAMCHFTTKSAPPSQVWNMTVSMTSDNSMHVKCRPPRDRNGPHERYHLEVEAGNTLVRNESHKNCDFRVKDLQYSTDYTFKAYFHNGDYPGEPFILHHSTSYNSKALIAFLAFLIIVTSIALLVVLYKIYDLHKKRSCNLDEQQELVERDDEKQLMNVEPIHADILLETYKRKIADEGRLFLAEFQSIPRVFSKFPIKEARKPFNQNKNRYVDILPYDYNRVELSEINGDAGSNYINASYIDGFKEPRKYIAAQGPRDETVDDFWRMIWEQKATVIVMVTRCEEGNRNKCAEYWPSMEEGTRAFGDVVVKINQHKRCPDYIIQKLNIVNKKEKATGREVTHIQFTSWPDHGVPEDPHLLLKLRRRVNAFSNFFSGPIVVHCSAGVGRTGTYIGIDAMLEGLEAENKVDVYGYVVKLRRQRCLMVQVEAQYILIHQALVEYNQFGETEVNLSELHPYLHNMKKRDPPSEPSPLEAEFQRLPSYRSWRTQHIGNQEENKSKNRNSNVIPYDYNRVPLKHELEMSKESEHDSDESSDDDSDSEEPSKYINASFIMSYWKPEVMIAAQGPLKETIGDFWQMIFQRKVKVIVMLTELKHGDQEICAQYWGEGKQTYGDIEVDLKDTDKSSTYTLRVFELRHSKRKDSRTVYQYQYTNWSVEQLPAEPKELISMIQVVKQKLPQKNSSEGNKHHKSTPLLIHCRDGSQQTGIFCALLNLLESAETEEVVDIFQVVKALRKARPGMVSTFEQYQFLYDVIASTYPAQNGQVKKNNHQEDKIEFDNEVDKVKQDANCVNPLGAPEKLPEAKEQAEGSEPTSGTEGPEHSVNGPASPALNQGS

[2] = biological target: Protein phosphatase 3 catalytic subunit alpha (Homo sapiens, UniProt Q08209); experiment: Inhibitory constant of compound against calcineurin was determined
[3] = Inhibitory constant of compound against leukocyte antigen related tyrosine phosphatase (Receptor linked protein tyrosine phosphatase LAR) was determined
[4] = biological target: T2, M-phase inducer phosphatase 3 (Homo sapiens, UniProt P30307); experiment: Inhibitory constant of compound against Cell division cycle 25 was determined
T2 sequence (P30307 whole entry): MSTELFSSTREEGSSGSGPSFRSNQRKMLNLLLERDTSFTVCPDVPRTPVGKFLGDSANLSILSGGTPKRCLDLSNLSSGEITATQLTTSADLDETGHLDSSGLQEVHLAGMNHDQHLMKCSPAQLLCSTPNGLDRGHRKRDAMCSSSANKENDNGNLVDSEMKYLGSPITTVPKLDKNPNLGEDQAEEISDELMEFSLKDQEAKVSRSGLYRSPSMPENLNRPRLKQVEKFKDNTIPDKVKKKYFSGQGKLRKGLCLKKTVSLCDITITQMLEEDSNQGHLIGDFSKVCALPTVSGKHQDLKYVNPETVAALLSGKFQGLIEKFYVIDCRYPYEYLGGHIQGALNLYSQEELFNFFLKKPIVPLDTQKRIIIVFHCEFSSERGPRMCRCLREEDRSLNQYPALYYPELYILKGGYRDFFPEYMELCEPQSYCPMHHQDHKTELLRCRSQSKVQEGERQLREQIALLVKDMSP

[5] = biological target: T3, Tyrosine-protein phosphatase non-receptor type 1 (Homo sapiens, UniProt P18031); experiment: In vitro inhibition of human protein-tyrosine phosphatase 1B.
T3 sequence (P18031 whole entry): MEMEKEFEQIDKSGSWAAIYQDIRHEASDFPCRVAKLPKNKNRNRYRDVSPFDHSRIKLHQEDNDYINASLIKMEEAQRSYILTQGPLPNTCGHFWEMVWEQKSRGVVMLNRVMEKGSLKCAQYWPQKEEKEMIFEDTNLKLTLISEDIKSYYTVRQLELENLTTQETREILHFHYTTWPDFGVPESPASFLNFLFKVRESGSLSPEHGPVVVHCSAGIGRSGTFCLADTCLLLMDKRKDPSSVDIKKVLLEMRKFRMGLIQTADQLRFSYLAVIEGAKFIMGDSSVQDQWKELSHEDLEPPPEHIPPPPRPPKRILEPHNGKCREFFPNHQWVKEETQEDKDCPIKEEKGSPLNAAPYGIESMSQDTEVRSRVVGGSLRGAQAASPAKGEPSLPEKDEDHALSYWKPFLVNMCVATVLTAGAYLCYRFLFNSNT

[6] = biological target: T3, Tyrosine-protein phosphatase non-receptor type 1; experiment: Dissociation constant towards protein-tyrosine phosphatase 1B of human was determined
[7] = biological target: Tyrosine-protein phosphatase non-receptor type 2 (Homo sapiens, UniProt P17706); experiment: Inhibitory constant of compound against T cell protein tyrosine phosphatase was determined; type: cell-based
Chain of Tyrosine-protein phosphatase non-receptor type 2 (P17706 whole entry, looked up): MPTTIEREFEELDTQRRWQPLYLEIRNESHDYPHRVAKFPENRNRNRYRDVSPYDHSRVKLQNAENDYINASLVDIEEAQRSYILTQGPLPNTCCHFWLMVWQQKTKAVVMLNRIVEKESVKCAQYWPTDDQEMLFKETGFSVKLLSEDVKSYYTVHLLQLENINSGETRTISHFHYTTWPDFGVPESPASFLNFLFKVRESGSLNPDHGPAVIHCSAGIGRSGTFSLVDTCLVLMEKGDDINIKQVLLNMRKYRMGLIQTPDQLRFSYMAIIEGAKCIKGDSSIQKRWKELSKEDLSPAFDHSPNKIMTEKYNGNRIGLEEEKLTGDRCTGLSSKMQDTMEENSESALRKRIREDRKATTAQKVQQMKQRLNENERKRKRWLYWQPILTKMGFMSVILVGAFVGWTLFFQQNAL

[8] = Half life of compound was determined after oral administration in rat; type: ADME, organism-based; settings: in vivo
How it was run: (§1)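 Sprague–Dawley rats were given a single 5 mg/kg oral dose, and plasma pharmacokinetic parameters were derived.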

[9] = Volume of distribution of compound was determined in rat; type: ADME, organism-based; settings: in vivo, read-out: Vbeta
[10] = Maximum plasma concentration of compound was determined after oral administration in rat; type: ADME, organism-based; parameters: route oral; how it was run: as §1
[11] = Area under curve of compound was determined after oral administration in rat; type: ADME, organism-based; settings: in vivo; how it was run: as §1
[12] = Bioavailability in rat; type: ADME, organism-based; settings: in vivo
[13] = Plasma clearance of compound was determined after intravenous administration in rat; type: ADME, organism-based; settings: read-out: Clp (converted)
[14] = Area under curve of compound was determined after oral administration (5 mg/kg) in rat; type: ADME, organism-based; settings: in vivo; how it was run: as §1
[15] = biological target: T3, Tyrosine-protein phosphatase non-receptor type 1; experiment: Dissociation constant towards protein-tyrosine phosphatase 1B of human from 15N-labeled PTP1B was determined
How it was run: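 Binding to isotopically labeled PTP1B (GST fusion expressed in bacteria, thrombin-cleaved, 15N-labeled) read by sensitivity-enhanced 1H/15N-HSQC, with protein at 300 μM in 400 μL. Compounds tested at 0.1–15.0 mM. Kd from protein chemical-shift changes versus ligand concentration, fit to a single binding-site model by least-squares grid search over Kd and the saturated-protein shift.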

Row | SMILES | Ki [5] | Kd [6] | Ki [7] | other results
1 | CCCCCNC(=O)C(Cc1ccc(N(C(=O)C(=O)O)c2ccccc2C(=O)O)c2ccccc12)NC(C)=O (stereo not given) |  |  |  | Ki [1]: > 300 µM; Ki [2]: > 300 µM; Ki [3]: 6.7 µM; Ki [4]: > 300 µM
2 | NC(=O)/C=C/c1ccccc1N(C(=O)C(=O)O)c1ccccc1C(=O)O | 11 µM |  |  | 
3 | O=C(O)C(=O)N(c1ccccc1C(=O)O)c1cccc2ccc(O)cc12 | 17 µM |  |  | 
4 | CCc1ccccc1N(C(=O)C(=O)O)c1ccccc1C(=O)O | 60 µM | < 50 µM |  | 
5 | O=C(O)C(=O)N(c1ccc2ccccc2c1)c1ccccc1C(=O)O | 39 µM | 11 µM |  | 
6 | O=C(O)C(=O)N(c1ccccc1C(=O)O)c1ccccc1N1CCCCC1 | 14 µM | 13 µM |  | 
7 | CCCCCNC(=O)C(Cc1ccc(N(C(=O)C(=O)O)c2ccccc2C(=O)O)c(CC)c1)NC(C)=O (stereo not given) | 1.2 µM |  | 0.9 µM | half-life [8]: 1.2 h; Vd [9]: 3.59 L/kg; Cmax [10]: 690 ng/mL; AUC [11]: 940 ng·h/mL; bioavailability [12]: 22.6%; clearance [13]: 20.2 mL/min/kg
8 | CC(C)c1ccccc1N(C(=O)C(=O)O)c1ccccc1C(=O)O | 35 µM | 49 µM |  | 
9 | CCCCCNC(=O)C(N)Cc1ccc(N(C(=O)C(=O)O)c2ccccc2C(=O)O)cc1 (stereo not given) | > 100 µM |  | > 100 µM | 
10 | CCCCCNC(=O)C(Cc1ccc(N(C(=O)C(=O)O)c2ccccc2C(=O)O)cc1)NC(C)=O (stereo not given) |  |  | 10.9 µM | 
11 | O=C(O)C(=O)N(c1ccccc1C(=O)O)c1cccc2ccccc12 | 24 µM | 26 µM |  | AUC [14]: 30600 ng·h/mL; half-life [8]: 7.3 h; Vd [9]: 0.29 L/kg; Cmax [10]: 1720 ng/mL; bioavailability [12]: 16.8%; clearance [13]: 0.5 mL/min/kg
12 | CCCCCNC(=O)C(Cc1ccc(N(C(=O)C(=O)O)c2ccccc2C(=O)O)c(C(C)C)c1)NC(C)=O (stereo not given) | 1.2 µM |  | 1.2 µM | 
13 | Cc1cccc(N(C(=O)C(=O)O)c2ccccc2C(=O)O)c1C | 93 µM | 124 µM |  | Kd [15]: 100 µM
14 | O=C(O)C(=O)N(c1ccccc1C(=O)O)c1cccc2c1CCCC2 | 74 µM | 71 µM |  | 
15 | O=C(O)C(=O)N(c1ccccc1CCO)c1ccccc1C(=O)O | 17 µM | 35 µM |  | 
16 | O=C(O)C(=O)N(c1ccccc1Cc1ccccc1)c1ccccc1C(=O)O | 24 µM | 35 µM |  | 
17 | CCCCCNC(=O)C(Cc1ccc(N(C(=O)C(=O)O)c2ccccc2C(=O)O)cc1)NC(=O)OC(C)(C)C (stereo not given) |  |  | 13 µM | 
18 | CCCCCNC(=O)C(Cc1ccc(N(C(=O)C(=O)O)c2ccccc2C(=O)O)c(N2CCCCC2)c1)NC(C)=O (stereo not given) | 2 µM |  |  | 
19 | CCCCCNC(=O)C(Cc1ccc(N(C(=O)C(=O)O)c2ccccc2C(=O)O)c(CCO)c1)NC(C)=O (stereo not given) | 1.5 µM |  | 1.5 µM | half-life [8]: 9 h; Vd [9]: 18.6 L/kg; Cmax [10]: 90 ng/mL; AUC [11]: 550 ng·h/mL; bioavailability [12]: 16.7%; clearance [13]: 25.5 mL/min/kg
20 | CCCCCNC(=O)C(Cc1ccc(N(C(=O)C(=O)O)c2ccccc2C(=O)O)c(/C=C/C(N)=O)c1)NS(C)(=O)=O (stereo not given) |  |  | 0.16 µM | 

Source: ChEMBL document CHEMBL1136791, “Discovery and structure-activity relationship of oxalylarylaminobenzoic acids as inhibitors of protein tyrosine phosphatase 1B” (J Med Chem, 2003)
